Results from ChEMBL document CHEMBL2203063, “Azo-reductase activated budesodine prodrugs for colon targeting” (Bioorg Med Chem Lett, 2012).

Columns and labels:
[1] = Prodrug conversion assessed as Clostridium perfringes azoreductase-mediated reduction after 6 hrs at pH 7.4; format: ADME; conditions: clostridium perfringens, pH 7.4, 6 h
Summary of the method: (§1)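 Prodrugs incubated anaerobically with a suspension of azoreductase-producing Clostridium perfringens at 37 °C, pH 7.4, sampled over 24 h. Progress curves tracked loss of prodrug and appearance of budesonide and linker byproducts (the dihydroquinolone or 3,3-dimethyl-1,3-dihydro-indol-2-one). Assay conditions follow the group's earlier method.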

[2] = Chemical stability in simulated gastric juice up to 24 hrs; format: physicochemical; conditions: simulated gi fluid
Summary of the method: (§2)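 Prodrug incubated in simulated duodenal or gastric juice at 37 °C and followed for up to 24 h to see whether it stays intact.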

[3] = Drug metabolism assessed as Clostridium perfringes azoreductase-mediated hydrolysis at pH 7.4; format: ADME; conditions: clostridium perfringens
[4] = Chemical stability in simulated doudenal juice up to 24 hrs; format: physicochemical; summary of the method: as §2
[5] = Prodrug conversion assessed as Clostridium perfringes azoreductase-mediated budesonide formation at pH 7.4; format: ADME; conditions: clostridium perfringens; summary of the method: as §1
[6] = Drug metabolism assessed as Clostridium perfringes azoreductase-mediated cyclization to dihydroquinolone at pH 7.4; format: ADME; conditions: clostridium perfringens; summary of the method: as §1
[7] = Prodrug conversion in buffer assessed as half life of cyclization at pH 5; format: physicochemical
[8] = Prodrug conversion in buffer assessed as half life of cyclization at pH 5.5; format: physicochemical
[9] = Prodrug conversion in buffer assessed as half life of cyclization at pH 3.44; format: physicochemical
[10] = Prodrug conversion in buffer assessed as half life of cyclization at pH 2.5; format: physicochemical
[11] = Prodrug conversion in buffer assessed as half life of cyclization at pH 7 to 7.5; format: physicochemical
[12] = Drug metabolism assessed as Clostridium perfringes azoreductase-mediated hydrazine reoxidation to parent azo compound formation at pH 7.4 by HPLC analysis; format: ADME; conditions: clostridium perfringens
[13] = Drug metabolism assessed as Clostridium perfringes azoreductase-mediated hydrazine formation at pH 7.4 by HPLC analysis; format: ADME; conditions: clostridium perfringens

Structure (SMILES)	Drug metabolism [1]	Stability [2]	Drug metabolism [3]	Stability [4]	Drug metabolism [5]	Drug metabolism [6]	t1/2 [7]	t1/2 [8]	t1/2 [9]	t1/2 [10]	t1/2 [11]	Drug metabolism [12]	Drug metabolism [13]
CCCC1O[C@@H]2C[C@H]3[C@@H]4CCC5=CC(=O)C=C[C@]5(C)[C@H]4[C@@H](O)C[C@]3(C)[C@]2(C(=O)COC(=O)CCc2ccccc2/N=N/c2ccc(O)c(C(=O)O)c2)O1 (mixture of isomers)	Active	Stable	Not Active	Stable	Active	–	–	–	–	–	–	–	–
CCCC1O[C@@H]2C[C@H]3[C@@H]4CCC5=CC(=O)C=C[C@]5(C)[C@H]4[C@@H](O)C[C@]3(C)[C@]2(C(=O)COC(=O)C(C)(C)c2ccccc2/N=N/c2ccc(O)c(C(=O)O)c2)O1 (mixture of isomers)	Active	Stable	–	Stable	Active	Active	–	–	–	–	–	–	–
CCCC1O[C@@H]2C[C@H]3[C@@H]4CCC5=CC(=O)C=C[C@]5(C)[C@H]4[C@@H](O)C[C@]3(C)[C@]2(C(=O)COC(=O)CCc2ccccc2N)O1 (mixture of isomers)	–	–	–	–	–	–	52.7 min	73.2 min	29.3 min	25.9 min	201 min	–	–
CCCC1O[C@@H]2C[C@H]3[C@@H]4CCC5=CC(=O)C=C[C@]5(C)[C@H]4[C@@H](O)C[C@]3(C)[C@]2(C(=O)COC(=O)CCc2ccccc2/N=N/c2ccc(C(=O)O)cc2)O1 (mixture of isomers)	Not Active	Stable	–	Stable	Not Active	–	–	–	–	–	–	Active	Active
